Drawing on ChEMBL document CHEMBL3045828, “An efficient method for the purification and characterization of nematicidal azadirachtins A, B, and H, using MPLC and ESIMS” (J Agric Food Chem, 2003), this text covers EC50 and mortality for three compounds.

The mortality is the percentage killed.

≈ marks a conversion by molar mass, not a printed value.

Assay [1] concerns Rhizoctonia solani. Kind of assay: Fungicidal activity against Rhizoctonia solani assessed as mycelial growth inhibition applied as 20% powdery concentrate. The class given is functional. To be noted: read-out: ED50 (the source's name). In outline: (§1)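 Poisoned food technique on potato-dextrose-agar. Fungi kept on PDA slants at 25 °C and subcultured before testing. A stock in acetone (65 mg/4 mL) was diluted into PDA to about 500, 250, 100, 25 and 5 mg/L; acetone was the control. A 5-mm fungal disk was placed centrally, 2 dishes per treatment, 26 (±2) °C until control growth was nearly complete (2-3 days). Colony diameter was measured in three directions, and % and corrected inhibition were calculated.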

Assay [2] relates to Rotylenchulus reniformis. The assay is described as follows: Nematicidal activity against fourth-stage juvenile of Rotylenchulus reniformis (reniform nematode) assessed as juvenile immobility applied as 90% powdery concentrate after 72 hr by stereoscopic binocular microscopic analysis. The format is functional, organism-based. In outline: (§2)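 Juveniles came from a single-egg-mass culture maintained on cowpea in sterilized soil-sand. Exposed in Petri dishes, 3 per treatment, with water plus ethanol as control. Immobility scored by stereomicroscope at 72 h. Revival test: 48 h in distilled water, and revived juveniles were subtracted. Mortality was Abbott-corrected, with LC50 in ppm.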

The test system of assay [3] is Rotylenchulus reniformis. Kind of assay: Nematicidal activity against fourth-stage juvenile of Rotylenchulus reniformis (reniform nematode) assessed as juvenile immobility applied as 20% powdery concentrate after 72 hr by stereoscopic binocular microscopic analysis. The class given is functional, organism-based. In short, it runs like this: as §2
Assay [4] has as its system Caenorhabditis elegans. Kind of assay: Nematicidal activity against Caenorhabditis elegans assessed as mortality at 200 ppm after 24 hr. The format is functional. In outline:
(§3)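 C. elegans grown on NG agar carrying E. coli. 15-20 worms in 48 µL saline per well, 3 wells per treatment, plus 2 µL 50% DMSO with or without test material (200 ppm). Plates covered and kept in a humid chamber. Dead nematodes counted microscopically at 2, 4, 6 and 24 h.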

Assay [5] has as its system Rhizoctonia solani. The assay is described as follows: Fungicidal activity against Rhizoctonia solani assessed as mycelial growth inhibition applied as 90% powdery concentrate. The format is functional. The settings on record: read-out: ED50 (the source's name). In outline:
as §1

Assay [6] has as its system Rotylenchulus reniformis. Kind of assay: Nematicidal activity against fourth-stage juvenile of Rotylenchulus reniformis (reniform nematode) assessed as juvenile immobility applied as 60% powdery concentrate after 72 hr by stereoscopic binocular microscopic analysis. The class given is functional, organism-based. In short, it runs like this:
as §2

Assay [7] relates to Athelia rolfsii. The assay is described as follows: Fungicidal activity against Athelia rolfsii assessed as mycelial growth inhibition applied as 60% powdery concentrate. The class given is functional. The settings on record: Agroathelia rolfsii; read-out: ED50 (the source's name). In short, it runs like this:
as §1

The subject of assay [8] is Athelia rolfsii. Kind of assay: Fungicidal activity against Athelia rolfsii assessed as mycelial growth inhibition. To be noted: Agroathelia rolfsii; read-out: ED50 (the source's name). The format is functional. In short, it runs like this: as §1
Assay [9] deals with Caenorhabditis elegans. Kind of assay: Nematicidal activity against Caenorhabditis elegans assessed as mortality applied as 20% powdery concentrate after 24 hr. The class given is functional. In outline:
as §3

Assay [10] relates to Athelia rolfsii. Kind of assay: Fungicidal activity against Athelia rolfsii assessed as mycelial growth inhibition applied as 20% powdery concentrate. The class given is functional. The settings on record: Agroathelia rolfsii; read-out: ED50 (the source's name). In short, it runs like this:
as §1

In assay [11] the test system is Rhizoctonia solani. The assay is described as follows: Fungicidal activity against Rhizoctonia solani assessed as mycelial growth inhibition applied as 60% powdery concentrate. To be noted: read-out: ED50 (the source's name). The class given is functional. In short, it runs like this:
as §1

The test system of assay [12] is Rhizoctonia solani. The assay is described as follows: Fungicidal activity against Rhizoctonia solani assessed as mycelial growth inhibition. The class given is functional. The settings on record: read-out: ED50 (the source's name). In short, it runs like this:
as §1

The subject of assay [13] is Rotylenchulus reniformis. Kind of assay: Nematicidal activity against fourth-stage juvenile of Rotylenchulus reniformis (reniform nematode) assessed as juvenile immobility after 72 hr by stereoscopic binocular microscopic analysis. The format is functional, organism-based. In outline: as §2

On to `C/C=C(\C)C(=O)O[C@H]1C[C@@H](OC(C)=O)[C@@]2(C(=O)OC)CO[C@H]3[C@@H](O)[C@@](C)([C@]45O[C@@]4(C)[C@@H]4C[C@H]5O[C@@H]5OC=C[C@@]54O)[C@H]4[C@]1(CO[C@]4(O)C(=O)OC)[C@@H]32` [AZADIRACHTIN A], for which the EC50 in the assay with Rhizoctonia solani [1] stood at 165 µg/mL (≈ 229 µM); with Rotylenchulus reniformis [2], 119.1 ppm; in the assay with Rotylenchulus reniformis [3], 193.9 ppm; in the assay on Rhizoctonia solani [5] it was 105 µg/mL (≈ 145 µM); in the assay with Rotylenchulus reniformis [6], 151.9 ppm; in the assay on Athelia rolfsii [7] it was 122 µg/mL (≈ 169 µM). In addition, the results for the EC50 in the assay on Athelia rolfsii [8], in the assay with Athelia rolfsii [10] and in the assay with Rhizoctonia solani [11] were 93.6 µg/mL (≈ 130 µM), 140 µg/mL (≈ 195 µM) and 132 µg/mL (≈ 183 µM), respectively. Moreover, in the assay on Caenorhabditis elegans [4], the mortality at 200 ppm is 56%. Further, in the assay with Caenorhabditis elegans [9], the mortality worked out at 50%.
Turning to `C/C=C(\C)C(=O)O[C@@H]1C[C@H](O)[C@]23CO[C@H](C(=O)OC)[C@H]2[C@](C)([C@]24O[C@@]2(C)[C@H]2C[C@@H]4O[C@@H]4OC=C[C@@]42O)[C@H](O)[C@@H]2OC[C@@]1(C(=O)OC)[C@H]23` [AZADIRACHTIN B], the figures for the EC50 with Rhizoctonia solani [12], with Rotylenchulus reniformis [13] and in the assay on Athelia rolfsii [8] were 85.9 µg/mL (≈ 130 µM), 96.6 ppm and 76.2 µg/mL (≈ 115 µM), respectively. Besides, in the assay on Caenorhabditis elegans [4], the mortality at 200 ppm worked out at 64%.
For `C/C=C(\C)C(=O)O[C@H]1C[C@@H](OC(C)=O)[C@@]2(C(=O)OC)CO[C@H]3[C@@H](O)[C@@](C)([C@]45O[C@@]4(C)[C@H]4C[C@@H]5O[C@@H]5OC=C[C@@]54O)[C@@H]4[C@H](O)OC[C@@]14[C@@H]32` [AZADIRACHTIN H] the same measures were 63.7 µg/mL (≈ 96.1 µM), 141.2 ppm, 43.9 µg/mL (≈ 66.2 µM) and 65%.
